Measured values as given in ChEMBL document CHEMBL5724801, “EUbOPEN Chemogenomics Library - Multiplex” (2024).
“And” between values parts separate entries of the source, which are not always exact repeats. Equal entries are not always repeated.

Test system: HEK-293T
Experiment: Multiplex assay against HEK293T
Format: toxicity, cell-based
Details: human
How it was run: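 Phenotypes for tubulin, mitochondrial mass and membrane permeability are expressed as per cents of healthy-nucleus cells. Cells were stained live at seeding with Hoechst33342, BioTracker Green Microtubule Cytoskeleton Dye, MitoTracker Red and Annexin V Alexa Fluor 680, then imaged after compound addition on a CQ1 microscope at 37°C and 5% CO2. Machine-learning gating in CellPathfinder separated Hoechst high-intensity objects from normal cells, divided normal cells by nuclear state (healthy, pyknosed, fragmented) and divided pyknosed cells into mitotic or apoptotic.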

[1] = 12 h, 1 µM, compound concentration 1 uM
[2] = 12 h, 10 µM, compound concentration 10 uM
[3] = 24 h, 1 µM, compound concentration 1 uM
[4] = 24 h, 10 µM, compound concentration 10 uM
[5] = 48 h, 1 µM, compound concentration 1 uM
[6] = 48 h, 10 µM, compound concentration 10 uM

SMILES: CN1CCN(c2nc3cc(C(F)(F)F)ccc3n3cccc23)CC1.O=C(O)/C=C\C(=O)O.O=C(O)/C=C\C(=O)O
- Population Apoptotic (%) [1]: 37% and 53%
- Population Fragmented Nuclei (%) [1]: 5% and 8%
- Population Healthy Nuclei (%) [1]: 80% and 77%
- Population Hoechst High Intensity Objects (%) [1]: 10% and 5%
- Population Membrane Permeable-Phenotype (%) [1]: 0%
- Population Mitochondria Different-Phenotype (%) [1]: 48% and 76%
- Population Mitotic Cells (%) [1]: 62% and 46%
- Population Normal (%) [1]: 89% and 94%
- Population Pyknosed Nuclei (%) [1]: 13% and 14%
- Population Tubulin-Different-Phenotype (%) [1]: 33% and 35%
- Total Cell Count [1]: 438 and 332
- Population Apoptotic (%) [2]: 68% and 64%
- Population Fragmented Nuclei (%) [2]: 7% and 5%
- Population Healthy Nuclei (%) [2]: 76%
- Population Hoechst High Intensity Objects (%) [2]: 14% and 9%
- Population Membrane Permeable-Phenotype (%) [2]: 0%
- Population Mitochondria Different-Phenotype (%) [2]: 73% and 89%
- Population Mitotic Cells (%) [2]: 31% and 35%
- Population Normal (%) [2]: 85% and 90%
- Population Pyknosed Nuclei (%) [2]: 15% and 18%
- Population Tubulin-Different-Phenotype (%) [2]: 64% and 66%
- Total Cell Count [2]: 396 and 286
- Population Apoptotic (%) [3]: 33% and 54%
- Population Fragmented Nuclei (%) [3]: 9% and 6%
- Population Healthy Nuclei (%) [3]: 81% and 83%
- Population Hoechst High Intensity Objects (%) [3]: 6%
- Population Membrane Permeable-Phenotype (%) [3]: 1% and 0%
- Population Mitochondria Different-Phenotype (%) [3]: 30% and 50%
- Population Mitotic Cells (%) [3]: 66% and 45%
- Population Normal (%) [3]: 93%
- Population Pyknosed Nuclei (%) [3]: 9% and 10%
- Population Tubulin-Different-Phenotype (%) [3]: 24% and 25%
- Total Cell Count [3]: 557 and 390
- Population Apoptotic (%) [4]: 41% and 63%
- Population Fragmented Nuclei (%) [4]: 8% and 10%
- Population Healthy Nuclei (%) [4]: 77% and 78%
- Population Hoechst High Intensity Objects (%) [4]: 9% and 7%
- Population Membrane Permeable-Phenotype (%) [4]: 0%
- Population Mitochondria Different-Phenotype (%) [4]: 65% and 79%
- Population Mitotic Cells (%) [4]: 58% and 36%
- Population Normal (%) [4]: 90% and 92%
- Population Pyknosed Nuclei (%) [4]: 13% and 10%
- Population Tubulin-Different-Phenotype (%) [4]: 62% and 58%
- Total Cell Count [4]: 490 and 378
- Population Apoptotic (%) [5]: 20% and 37%
- Population Fragmented Nuclei (%) [5]: 13%
- Population Healthy Nuclei (%) [5]: 78% and 79%
- Population Hoechst High Intensity Objects (%) [5]: 3% and 5%
- Population Membrane Permeable-Phenotype (%) [5]: 2% and 0%
- Population Mitochondria Different-Phenotype (%) [5]: 17% and 42%
- Population Mitotic Cells (%) [5]: 79% and 62%
- Population Normal (%) [5]: 96% and 94%
- Population Pyknosed Nuclei (%) [5]: 7%
- Population Tubulin-Different-Phenotype (%) [5]: 17% and 21%
- Total Cell Count [5]: 915 and 535
- Population Apoptotic (%) [6]: 50% and 52%
- Population Fragmented Nuclei (%) [6]: 15% and 11%
- Population Healthy Nuclei (%) [6]: 75% and 77%
- Population Hoechst High Intensity Objects (%) [6]: 10% and 12%
- Population Membrane Permeable-Phenotype (%) [6]: 2% and 0%
- Population Mitochondria Different-Phenotype (%) [6]: 41% and 65%
- Population Mitotic Cells (%) [6]: 50% and 47%
- Population Normal (%) [6]: 89% and 87%
- Population Pyknosed Nuclei (%) [6]: 8% and 10%
- Population Tubulin-Different-Phenotype (%) [6]: 44% and 56%
- Total Cell Count [6]: 672 and 472
